Assay results published in ChEMBL document CHEMBL1955778, “Design and synthesis of novel 7-aminoquinazoline derivatives: antitumor and anticonvulsant activities” (Bioorg Med Chem Lett, 2012).

What was measured:
Mus musculus [1] = test: Anticonvulsant activity in mouse assessed as protection against strychnine-induced seizure at 1.4 mmol/kg, ip administered 30 min prior to strychnine-challenge measured after 60 mins relative to control; type: functional
Mus musculus [2] = test: Anticonvulsant activity in mouse assessed as protection against picrotoxin-induced seizure at 1.4 mmol/kg, ip administered 30 min prior to picrotoxin-challenge measured after 60 mins relative to control; type: functional
Mus musculus [3] = species: Mus musculus; test: Protective index, ratio of TD50 for mouse to ED50 for pentylenetetrazol-induced seizure in mouse; type: functional
Outline: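 Mice. Index is TD50/ED50. TD50 is the dose causing minimal neurological toxicity in 50% of mice in the Chimney test. ED50 is the dose protecting 50% of mice against pentylenetetrazole-induced seizures. Both are estimated from testing at several doses.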

Mus musculus [4] = test: Anticonvulsant activity in mouse assessed as protection against pentylenetetrazol-induced seizure at 1.4 mmol/kg, ip administered 30 min prior to pentylenetetrazol-challenge measured after 60 mins relative to control; type: functional
[5] = Therapeutic index, ratio of LD50 for mouse to ED50 for pentylenetetrazol-induced seizure in mouse; type: organism-based; settings: in vivo, read-out: Ratio LD50/ED50
Outline: (§1)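 In mice, LD50 is the dose causing 50% mortality. ED50 is the dose protecting 50% of mice against pentylenetetrazole-induced seizures. Therapeutic index = LD50/ED50.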

Mus musculus [6] = test: Anticonvulsant activity in ip dosed mouse assessed as protection against pentylenetetrazol-induced seizure administered 30 min prior to pentylenetetrazol-challenge measured after 60 mins; type: functional
Outline: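 Mice received several doses for quantification. ED50 taken as the dose protecting 50% of mice against pentylenetetrazol-induced seizures.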

Mus musculus [7] = test: Anticonvulsant activity in mouse assessed as protection against maximal electroshock-induced seizure at 1.4 mmol/kg, ip administered 30 min prior to maximal electroshock-challenge measured after 60 mins relative to control; type: functional
[8] = Toxicity in ip dose mouse assessed as mortality; type: organism-based; settings: in vivo; outline: as §1
[9] = Neurotoxicity in ip dosed mouse assessed as impaired motor coordination administered 30 mins prior to test by chimney test; type: toxicity, organism-based; settings: in vivo
Outline: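 Mice, Chimney test. TD50 is the dose that produces minimal neurological toxicity (impaired motor coordination) in 50% of animals, estimated from testing at several doses.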

For Cc1ccccc1-n1c(C)nc2ccccc2c1=O [METHAQUALONE], the Activity (Mus musculus [1]) was 0%, the Activity (Mus musculus [2]) was 50% and the “Ratio TD50/ED50” value (Mus musculus [3]) was 1.14. It also gave an Activity (Mus musculus [4]) of 100%, a selectivity ratio [5] of 1.4 and an ED50 (Mus musculus [6]) of 1400 µmol/kg. The Activity (Mus musculus [7]) was 100%, the LD50 [8] was 2000 µmol/kg and the TD50 at 0.5 h [9] was 1600 µmol/kg.
